Data reported in ChEMBL document CHEMBL1149884, “Investigating biological activity spectrum for novel quinoline analogues 2: hydroxyquinolinecarboxamides with photosynthesis-inhibiting activity” (Bioorg Med Chem, 2008).
The source made the active and inactive calls. The calls are words filed in the database; no cut-off is given here.

How the values were obtained:
[1] = Lipophilicity, log K of the compound; format: physicochemical
Outline: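 Isocratic RP-HPLC on end-capped C18 column, methanol as organic modifier. Retention times taken in minutes. Capacity factor K derived from them, and log K used as a lipophilicity index.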

Spinacia oleracea = test: Herbicidal activity in Spinacia oleracea assessed as inhibition of photosynthetic electron transport by decrease in oxygen evolution; format: functional
Outline: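 Spinach chloroplast PET measured as oxygen evolution in phosphate buffer (0.02 mol/L, pH 7.2) with sucrose 0.4 mol/L, MgCl₂ 0.005 mol/L, NaCl 0.015 mol/L. Chl 30 mg/L, halogen lamp irradiation (~100 W/m², 10 cm, water filter), 22 °C. IC50 = molar concentration giving 50% decrease in oxygen evolution vs untreated control.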

Chlorella vulgaris = test: Herbicidal activity against Chlorella vulgaris Beij assessed as decrease in chlorophyll content after 7 days; format: functional, organism-based; details: for IC50: 168 h
Outline: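 C. vulgaris grown statically at room temperature (16 h light/8 h dark, 80 µmol/m² s PAR, pH 7.2), starting Chl 0.01 mg/L. Exposed 7 days to 100, 75, 50, 25, 8.3, 4.2, 0.83 µmol/L (DMSO ≤0.25%, matched DMSO controls). Chl read spectrophotometrically after methanol extraction. IC50 = 50% Chl decrease vs control, else mean % of control over 100–0.83 µmol/L ± SD.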

| log K [1] | log K ([1]; octanol/water) | SMILES | IC50 (Spinacia oleracea) | Activity (Chlorella vulgaris) | Activity (Spinacia oleracea) | IC50 (Chlorella vulgaris) |
| --- | --- | --- | --- | --- | --- | --- |
| 0.4087 |  | COc1ccc(CNC(=O)c2cc([N+](=O)[O-])c3ccc(C)nc3c2O)cc1 | 137 µM | inactive |  |  |
| 0.372 |  | Cc1ccc2ccc(C(=O)NC(C)c3ccc(F)cc3)c(O)c2n1 (stereo unspecified) |  |  | inactive | 83.3 µM |
| 0.1168 |  | Cc1ccc2ccc(C(=O)NCCCNC(=O)c3ccc4ccc(C)nc4c3O)c(O)c2n1 |  |  | inactive | 149 µM |
| 0.1109 |  | Cc1ccc2ccc(C(=O)NCCNC(=O)c3ccc4ccc(C)nc4c3O)c(O)c2n1 |  |  | inactive | 93.7 µM |
| 0.3793 |  | Cc1ccc(CNC(=O)c2ccc3ccc(C)nc3c2O)cc1 |  |  | inactive | 7.2 µM |
| 0.4072 |  | Cc1ccc2c(O)c(C(=O)Nc3ccc4c(O)c(C(=O)O)cc([N+](=O)[O-])c4n3)ccc2n1 | 114 µM |  |  |  |
| 0.2629 |  | Cc1ccc2ccc(C(=O)NCCO)c(O)c2n1 |  | inactive | inactive |  |
| 0.2843 |  | COc1ccc(CNC(=O)c2ccc3ccc(C)nc3c2O)cc1 |  |  | inactive | 4.8 µM |
| 0.3342 |  | Cc1ccc2ccc(C(=O)NCCc3ccc(F)cc3)c(O)c2n1 |  |  | inactive | 15.9 µM |
| 0.2812 |  | Cc1ccc2ccc(C(=O)NCc3ccccc3)c(O)c2n1 |  |  | inactive | 17.2 µM |
| 0.1203 |  | Cc1ccc2c(O)c(C(=O)NCCCNC(=O)c3ccc4nc(C)ccc4c3O)ccc2n1 | 819 µM |  |  | 19.5 µM |
| 0.4304 |  | Cc1ccc(CNC(=O)c2cc([N+](=O)[O-])c3ccc(C)nc3c2O)cc1 | 107 µM | inactive |  |  |
| 0.38 |  | Cc1ccc(CNC(=O)c2ccc3nc(C)ccc3c2O)cc1 | 468 µM |  |  |  |
| 0.5075 |  | Cc1ccc2ccc(C(=O)NCCCCc3ccccc3)c(O)c2n1 |  |  | inactive | 8.5 µM |
| 0.4283 |  | Cc1ccc2c([N+](=O)[O-])cc(C(=O)NC(C)c3ccc(F)cc3)c(O)c2n1 (stereo unspecified) | 8.7 µM |  |  | 43.6 µM |
| 0.4136 |  | Cc1ccc2c([N+](=O)[O-])cc(C(=O)NCc3ccc(F)cc3)c(O)c2n1 | 95 µM | inactive |  |  |
| 0.4173 |  | Cc1ccc2c(O)c(C(=O)NCCCCc3ccccc3)ccc2n1 | 7.2 µM |  |  | 10.9 µM |
| 0.3663 |  | Cc1ccc2c(O)c(C(=O)NC(C)c3ccc(F)cc3)ccc2n1 (stereo unspecified) | 426 µM |  |  |  |
|  |  | CN(C)C(=O)Nc1ccc(Cl)c(Cl)c1 [DCMU] | 1.9 µM |  |  |  |
| 0.4021 |  | Cc1ccc2c([N+](=O)[O-])cc(C(=O)NCc3ccccc3)c(O)c2n1 | 32 µM | inactive |  |  |
| 0.2404 |  | Cc1ccc2ccc(C(=O)NCCc3ccccc3)c(O)c2n1 |  |  | inactive |  |
| 0.3812 |  | Cc1ccc2c(O)c(C(=O)Nc3ccc(Cl)cc3)ccc2n1 | 265 µM |  |  | 23.8 µM |
| 0.3775 |  | Cc1ccc2c(O)c(C(=O)NCCc3ccc(O)cc3)ccc2n1 | 16 µM |  |  |  |
| 0.612 |  | Cc1ccc2c(O)c(C(=O)NC(=O)NC(=O)c3ccc4nc(C)ccc4c3O)ccc2n1 | 833 µM |  |  | 5.5 µM |
|  | 0.6361 | Cc1ccc2ccc(C(=O)NNC(=O)c3ccccc3O)c(O)c2n1 |  | inactive | inactive |  |
| 0.3389 |  | Cc1ccc2ccc(C(=O)NCc3ccc(F)cc3)c(O)c2n1 |  |  | inactive | 158 µM |
